KLK5 inh – inhibitors of human kallikrein 5; inhibition, % at 5 µM; recombinant hK5, fluorogenic AMC substrate cleavage; actives 0.59% (n = 210,000);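 active = inhibition of 40% or more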;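 note: 0% = enzyme controls without compound and 100% = no-enzyme blanks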
FXIIa inh 1536 – inhibitors of human coagulation factor XIIa; actives 0.3% (n = 220,000); P00748; purified FXIIa, Boc-QGR-AMC fluorogenic substrate, 2 h; inhibition, % at 5 µM; in the data active = inhibition above about 40%;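 note: 0% = enzyme with no compound and 100% = blank without enzyme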
FXIa inh 1536 – inhibitors of human coagulation factor XIa. purified FXIa, Boc-Glu-Ala-Arg-AMC fluorogenic substrate. inhibition, % at 5 µM. P03951. actives 0.14% (n = 220,000);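 active = inhibition of at least 40%; inactive = inhibition below 40%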;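 note: fluorescence of freed AMC excited at 355 nm; 0% = enzyme without compound and 100% = no enzyme blank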
thrombin 1536 – blocks human thrombin protease activity | alpha-thrombin, Boc-VPR-AMC fluorogenic substrate cleavage | inhibition, % at 5 µM | actives 0.26% (n = 220,000) | AID 1046;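 active = inhibition at or above 40%; inactive = inhibition below 40%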;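 note: 0% = enzyme with no compound and 100% = wells without enzyme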
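Material: human alpha-thrombin protein. Incubation: reaction at ambient temperature. Technique: fluorescence of released AMC, ex 355 nm, em 460 nm. Control set: no-compound enzyme wells and no-enzyme blanks. Also added: Boc-VPR-AMC substrate, 15 µM final. Buffer or medium: pH 7.5 Tris (50 mM) with NaCl 150 mM, Tween 20 0.05%.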
An asterisk follows results filed as active; / = not tested or not shown. This is a sample that favours compounds with a hit; in the whole collection about 1% have one here.

SMILES	KLK5 inh	FXIIa inh 1536	FXIa inh 1536	thrombin 1536
Clc1ccc(C2CSc3c4ncnc-4ncn32)cc1 (stereo not given)	46*	35	19	8
C=CCn1c(CCC(=O)O)ccc1-c1ccccc1	-2	15	1	0
O=C(CSc1nc2ccccc2n1Cc1ccccc1)N/N=C/c1ccccc1C(=O)O	2	10	1	0
Cc1sc(NC(=O)CN(C)C2CCCCC2)nc1-c1ccc2c(c1)CCN2S(=O)(=O)c1ccccc1	43*	14	5	21
Cc1cccc2cc(CN(Cc3nnnn3C3CCCCC3)C3CCCC3)c3nnnn3c12	-19	18	9	5
CCCC(=O)n1nc(-c2ccc(Cl)cc2)nc1SC	-4	14	0	52*
O=C(COc1ccc(Cl)cc1)Nc1nc(-c2cccs2)cs1	-16	4	4	-4
COC(=O)c1cc(N2C(=O)C3C(C2=O)C2(C)C=CC3(C)O2)ccc1Cl (stereo not given)	44*	6	5	104*
Cc1cnn(-c2ccc3nnc(-c4ccc(Br)cc4)n3n2)c1	-21	-12	-3	-4
O=C(O/N=C1\C(=O)N(c2ccccc2)c2ccccc21)C1CC1	-2	29	-1	1
CCCCc1nc2ccccc2c(NC(=O)CN2CCCC2)c1CCC	-5	14	8	3
O=C(O)CCCCCNc1nc2ncn(Cc3ccccc3)c2c(=O)[nH]1	-15	20	7	6
CCC(C)NC(=O)C1CN(S(=O)(=O)c2ccccc2)CCN1S(=O)(=O)c1ccccc1 (stereo not given)	0	41*	33	3
Cc1cccc(OCCN2C(=O)c3ccccc3C2=O)c1	-2	8	-2	-1
O=C(CSc1nc(-c2ccccc2)cs1)Nc1nccs1	6	13	8	10
CC1Cn2c(nnc2-c2cc3ccccc3cc2O)S1 (stereo not given)	44*	21	1	3
COc1ccccc1N1CCN(S(=O)(=O)c2cnc[nH]2)CC1	-7	-4	-14	-8
O=C(c1cccs1)n1nc(-c2ccccc2)nc1NCc1ccc(F)cc1	3	12	6	3
COc1ccc(Cl)c(S(=O)(=O)N2CCCC2)c1	68*	22	1	21
COCCNC(=O)C(c1ccc(C)o1)N(C(=O)c1snc(C(N)=O)c1N)c1ccc(C)cc1 (stereo not given)	-40	11	6	11
O=C(Nc1nnc(CCS(=O)(=O)c2ccc3ccccc3c2)s1)c1cccs1	1	7	2	-5
Nn1c(Cc2cccc3ccccc23)nnc1SCCOc1ccc(F)cc1	27	41*	21	28
COc1ccc(CCNC(=O)CCn2c(SCC(=O)N3CCCC3)nc3ccccc3c2=O)cc1OC	5	5	0	-1
NC(=O)c1ncn([C@@H]2O[C@H](CO)[C@@H](O)[C@H]2O)c1O	-8	7	0	-2
COc1ccc2ncc(OC(C)=O)cc2c1	-21	15	8	40*
SMILES	KLK5 inh	FXIIa inh 1536	FXIa inh 1536	thrombin 1536
CCc1cccc(Oc2nn[nH]n2)c1	77*	16	9	20
Cc1ccc(-n2c(SCc3cn4ccsc4n3)nc3ccccc3c2=O)cc1	-5	0	3	-3
CC12CC3CC(C)(C1)CC(Nc1nc(N4CCOCC4)nc4ccccc14)(C3)C2	-1	2	-9	-5
CC(C)NC(=O)c1ccc(C(C)C)cc1	5	7	-1	78*
COC(=O)c1[nH]c2cc(OC)ccc2c1NC(=O)CCN1CCCCC1	31	28	45*	14
COc1ccc(C(=O)n2ccc(C)n2)cc1Br	70*	19	7	7
CCOc1ccc(-c2cc(N)n(S(=O)(=O)c3ccc(OC)c(OC)c3)n2)cc1	2	5	6	1
CCCS(=O)(=O)N1CCN(C(=O)c2ccccc2F)CC1	-19	2	4	4
CCn1cc(C(=O)NCc2ccco2)c(=O)c2cc(S(=O)(=O)N3CCCC3)ccc21	1	10	3	83*
CCOC(=O)Cn1nc(C)c(NC(=O)COc2ccc(C)c(C)c2)c1C	-1	11	-1	2
O=C(O)C1C2CCC(O2)C1C(=O)NCc1ccc(Cl)cc1 (stereo not given)	-8	8	7	-2
CCC(=O)Nc1cccc(C(=O)OCc2cccc([N+](=O)[O-])c2)c1	68*	27	27	41*
